Reference: ChEMBL document CHEMBL4007487, “Discovery of Novel Pyridone-Conjugated Monosulfactams as Potent and Broad-Spectrum Antibiotics for Multidrug-Resistant Gram-Negative Infections” (J Med Chem, 2017)
Converted amounts (≈) assume the structure as drawn.

Tests used:
Klebsiella pneumoniae = assay: Antibacterial activity against extended spectrum beta-lactamase KPC-2 producing multidrug resistant Klebsiella pneumoniae clinical isolates after 18 hrs by broth microdilution method; format: functional
Plasma = assay: Fraction unbound in human plasma at 10 uM after 4 hrs by LC-MS/MS based rapid equilibrium dialysis method; format: ADME, cell-free
Procedure, shortened: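 Human plasma spiked at 10 μM was dialysed against buffer in a rapid equilibrium dialysis device for 4 h at 37 °C under 5% CO2 (n = 4). Both sides were quantified by LC–MS/MS. Fraction unbound was taken as the buffer concentration divided by the total plasma-side concentration.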

Acinetobacter baumannii = assay: Antibacterial activity against extended spectrum beta-lactamase OXA-23 producing multidrug resistant Acinetobacter baumannii clinical isolates after 18 hrs by broth microdilution method; format: functional
Pseudomonas aeruginosa = assay: Antibacterial activity against extended spectrum beta-lactamase IMP-4 producing multidrug resistant Pseudomonas aeruginosa clinical isolates after 18 hrs by broth microdilution method; format: functional
[1] = Drug degradation in human plasma at 10 uM after 4 hrs by LC-MS/MS analysis; format: ADME, cell-free; conditions: read-out: Drug degradation
Procedure, shortened: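 Human plasma containing compound (10 μM, n = 4) was incubated for 4 h at 37 °C under 5% CO2. Concentrations at T0 and at 4 h were measured by LC–MS/MS, and degradation was expressed as a percentage relative to the T0 average.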

Escherichia coli = assay: Antibacterial activity against extended spectrum beta-lactamases producing Escherichia coli clinical isolates after 18 hrs by broth microdilution method; format: functional
[2] = Clearance in Sprague-Dawley rat at 1 mg/kg, iv measured up to 180 mins by LC-MS/MS analysis; conditions: in vivo
in vivo [3] = conditions: Sprague-Dawley, rat, iv, 1 mg/kg
in vivo [4] = conditions: Sprague-Dawley, rat, iv, 1 mg/kg; remark: listed apart in the source
[5] = Volume of distribution in steady state in Sprague-Dawley rat at 1 mg/kg, iv measured up to 180 mins by LC-MS/MS analysis; format: ADME, organism-based; conditions: in vivo, read-out: Vdss
Procedure, shortened: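 Male Sprague-Dawley rats (200–220 g, n = 3 per group) received 1.0 mg/kg iv in water. Blood was taken from the retrobulbar vein at 2, 5, 15, 30, 45, 60, 90 and 180 min. Plasma was quantified by LC–MS/MS, and parameters were derived by noncompartmental analysis of mean plasma concentrations.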

[6] = Klebsiella pneumoniae, 18 h, read-out: MIC

| Compound | MIC (Klebsiella pneumoniae; [6]) | Fu (Plasma) | MIC (Acinetobacter baumannii) | MIC (Pseudomonas aeruginosa) | metabolised at 4 h, 10 µM [1] | MIC (Klebsiella pneumoniae) | MIC (Escherichia coli) | clearance at 3 h [2] | AUC(0-t) at 3 h (in vivo [3]) | half-life (in vivo [4]) | Vd [5] |
| --- | --- | --- | --- | --- | --- | --- | --- | --- | --- | --- | --- |
| CC(C)SCC(O/N=C(\C(=O)N[C@@H]1C(=O)N(OS(=O)(=O)O)C1(C)C)c1csc(N)n1)c1cc(=O)c(O)cn1O (stereo partly drawn) | 0.06 to 1 µg/mL (≈ 0.0989 to 1.65 µM) | 21% | 0.25 to 2 µg/mL (≈ 0.412 to 3.3 µM) | 0.25 to 4 µg/mL (≈ 0.412 to 6.59 µM) | 34% | – | – | – | – | – | – |
| C=CC(O/N=C(\C(=O)N[C@@H]1C(=O)N(OS(=O)(=O)O)C1(C)C)c1csc(N)n1)c1cc(=O)c(O)cn1O (stereo partly drawn) | – | – | 0.25 to 2 µg/mL (≈ 0.459 to 3.67 µM) | 0.5 to 2 µg/mL (≈ 0.918 to 3.67 µM) | – | >0.03 to 64 µg/mL | – | – | – | – | – |
| COC(=O)C(O/N=C(\C(=O)N[C@@H]1C(=O)N(OS(=O)(=O)O)C1(C)C)c1csc(N)n1)c1cc(=O)c(O)cn1O (stereo partly drawn) | 0.25 to 2 µg/mL (≈ 0.434 to 3.47 µM) | 61% | 0.5 to 1 µg/mL (≈ 0.867 to 1.73 µM) | 1 to 4 µg/mL (≈ 1.73 to 6.94 µM) | 66% | – | 0.25 to 1 µg/mL (≈ 0.434 to 1.73 µM) | – | – | – | – |
| CC(C)OCC(O/N=C(\C(=O)N[C@@H]1C(=O)N(OS(=O)(=O)O)C1(C)C)c1csc(N)n1)c1cc(=O)c(O)cn1O (stereo partly drawn) | 0.25 to 64 µg/mL (≈ 0.423 to 108 µM) | – | 1 to 8 µg/mL (≈ 1.69 to 13.5 µM) | 0.5 to 8 µg/mL (≈ 0.847 to 13.5 µM) | – | – | – | – | – | – | – |
| CO/N=C(\C(=O)N[C@@H]1C(=O)N2C(C(=O)[O-])=CCS[C@H]12)c1csc(N)n1.[Na+] [CEFTIZOXIME SODIUM] | 32 to 64 µg/mL | – | 32 to 64 µg/mL | > 64 µg/mL | – | – | 0.5 to 2 µg/mL | – | – | – | – |
| CC(C)[C@H](O/N=C(\C(=O)N[C@@H]1C(=O)N(OS(=O)(=O)O)C1(C)C)c1nsc(N)n1)c1cc(=O)c(O)cn1O | 1 to 4 µg/mL (≈ 1.78 to 7.12 µM) | 27% | 1 to 4 µg/mL (≈ 1.78 to 7.12 µM) | 1 to 2 µg/mL (≈ 1.78 to 3.56 µM) | 16% | – | 0.5 to 2 µg/mL (≈ 0.89 to 3.56 µM) | – | – | – | – |
| Cn1nc(O)c(=O)nc1SCCO/N=C(\C(=O)N[C@@H]1C(=O)N(OS(=O)(=O)O)C1(C)C)c1csc(N)n1 | 16 to 64 µg/mL (≈ 28.3 to 113 µM) | – | 16 to 64 µg/mL (≈ 28.3 to 113 µM) | 16 to 64 µg/mL (≈ 28.3 to 113 µM) | – | – | 1 to 8 µg/mL (≈ 1.77 to 14.2 µM) | – | – | – | – |
| CC(C)[C@H](O/N=C(\C(=O)N[C@@H]1C(=O)N(OS(=O)(=O)O)C1(C)C)c1csc(N)n1)c1cc(=O)c(O)cn1O | 0.125 to 1 µg/mL (≈ 0.223 to 1.78 µM) | 27% | 1 to 2 µg/mL (≈ 1.78 to 3.57 µM) | 0.125 to 1 µg/mL (≈ 0.223 to 1.78 µM) | 23% | – | 0.06 to 0.25 µg/mL (≈ 0.107 to 0.446 µM) | 28.5 mL/min/kg | 675 ng·h/mL | 15.6 min | 0.36 L/kg |
| CSCC(O/N=C(\C(=O)N[C@@H]1C(=O)N(OS(=O)(=O)O)C1(C)C)c1csc(N)n1)c1cc(=O)c(O)cn1O (stereo partly drawn) | – | 32% | 0.125 to 1 µg/mL (≈ 0.216 to 1.73 µM) | 0.125 to 1 µg/mL (≈ 0.216 to 1.73 µM) | 28% | – | – | 26.1 mL/min/kg | 661 ng·h/mL | 15 min | 0.37 L/kg |
| CC(C)C(O/N=C(\C(=O)N[C@@H]1C(=O)N(OS(=O)(=O)O)C1(C)C)c1nsc(N)n1)c1cc(=O)c(O)cn1O (stereo partly drawn) | 0.06 to 1 µg/mL (≈ 0.107 to 1.78 µM) | 28% | 0.5 to 4 µg/mL (≈ 0.89 to 7.12 µM) | 0.5 to 32 µg/mL (≈ 0.89 to 57 µM) | 11% | – | 0.06 to 2 µg/mL (≈ 0.107 to 3.56 µM) | – | – | – | – |
| CC(O/N=C(\C(=O)N[C@@H]1C(=O)N(OS(=O)(=O)O)C1(C)C)c1nc(N)sc1Cl)c1cc(=O)c(O)cn1O (stereo partly drawn) | 0.06 to 1 µg/mL (≈ 0.106 to 1.76 µM) | 20% | 0.25 to 2 µg/mL (≈ 0.441 to 3.53 µM) | 0.5 to 4 µg/mL (≈ 0.882 to 7.06 µM) | 20% | – | – | – | – | – | – |
| CC1(C)[C@H](NC(=O)/C(=N\OC(c2nccs2)c2cc(=O)c(O)cn2O)c2csc(N)n2)C(=O)N1OS(=O)(=O)O (stereo partly drawn) | – | – | 0.5 to 2 µg/mL (≈ 0.831 to 3.32 µM) | 1 to 2 µg/mL (≈ 1.66 to 3.32 µM) | – | – | – | – | – | – | – |
| CC(O/N=C(\C(=O)N[C@@H]1C(=O)N(OS(=O)(=O)O)C1(C)C)c1nsc(N)n1)c1cc(=O)c(O)cn1O (stereo partly drawn) | 0.25 to 64 µg/mL (≈ 0.469 to 120 µM) | 37% | 2 to 64 µg/mL (≈ 3.75 to 120 µM) | 0.5 to 64 µg/mL (≈ 0.937 to 120 µM) | 13% | – | – | – | – | – | – |
| CNC(=O)C(O/N=C(\C(=O)N[C@@H]1C(=O)N(OS(=O)(=O)O)C1(C)C)c1csc(N)n1)c1cc(=O)c(O)cn1O (stereo partly drawn) | 0.25 to 2 µg/mL (≈ 0.434 to 3.48 µM) | 69% | 0.25 to 1 µg/mL (≈ 0.434 to 1.74 µM) | 4 µg/mL (≈ 6.95 µM) | 36% | – | 0.06 to 4 µg/mL (≈ 0.104 to 6.95 µM) | – | – | – | – |
| CCC(O/N=C(\C(=O)N[C@@H]1C(=O)N(OS(=O)(=O)O)C1(C)C)c1csc(N)n1)c1cc(=O)c(O)cn1O (stereo partly drawn) | – | 35% | 0.25 to 2 µg/mL (≈ 0.457 to 3.66 µM) | 0.125 to 4 µg/mL (≈ 0.229 to 7.32 µM) | 27% | >0.03 to 64 µg/mL | 0.25 to 2 µg/mL (≈ 0.457 to 3.66 µM) | – | – | – | – |
| Cc1cc(=O)c(O)cn1CCO/N=C(\C(=O)N[C@@H]1C(=O)N(OS(=O)(=O)O)C1(C)C)c1csc(N)n1 | 8 to 64 µg/mL (≈ 15.1 to 121 µM) | – | 8 to 64 µg/mL (≈ 15.1 to 121 µM) | 64 µg/mL (≈ 121 µM) | – | – | 1 to 64 µg/mL (≈ 1.88 to 121 µM) | – | – | – | – |
